Blank lines part the entries; values can stand above or below the compound they belong to. Activity calls are given as the source filed them. The calls are words filed in the database; no cut-off is given here.
How the values were obtained:
Cannabinoid receptor 1 [1] = molecular target: T1, Cannabinoid receptor 1 (Homo sapiens, UniProt P21554); assay: biochemical; assay type: cell-based, HEK293
Cannabinoid receptor 1 [2] = molecular target: T1, Cannabinoid receptor 1; assay: Antagonist activity at human CB1 receptor expressed in CHOK1 cells assessed as inhibition of forskolin-stimulated cAMP levels; assay type: functional, cell-based; details: CHO-K1
Summary of the method: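 Incubated 20 min at 37 °C with graded agonist plus 3 µM forskolin (final), with or without a fixed antagonist concentration. cAMP measured by scintillation proximity assay. Kb from the agonist EC50 concentration ratio: pKb = log(CR−1) − log B.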

Cannabinoid receptor 2 = Cannabinoid receptor 2 (Homo sapiens, UniProt P34972); assay: Displacement of [3H][…] from human CB2 receptor expressed in HEK293 cells; assay type: cell-based
Summary of the method: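 HEK 293 membranes expressing human CB-2 (3.3 µg protein) incubated with 0.3 nM [3H]CP 55940 and varying competitor concentrations. Binding buffer: 50 mM Tris pH 7.4, 2.5 mM EDTA, 5 mM MgCl2, 0.1% fatty-acid-free BSA; 90 min at 30 °C with shaking. Nonspecific binding defined with 10 µM WIN 55212-2. Filtered through GF/C plates, read by scintillation counting. Nonlinear regression; mean of two or more triplicate runs.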

[3] = Cmax in Wistar rat plasma at 10 mg/kg, po; assay type: ADME, organism-based; parameters: dose 10 mg/kg, route oral
Summary of the method: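 Wistar rats dosed orally at 10 mg/kg, typically as a 30% cyclodextrin suspension or as a suspension in PEG400/25 mM methanesulfonic acid (80:20). Plasma levels sampled typically at 0.5, 1 and 2 h after dosing; Cmax taken from these time points.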

Rattus norvegicus [4] = assay: Reduction of body weight in Zucker fa/fa rat at 10 mg/kg, po after 8 days; assay type: functional; parameters: scale not given: the % may be the effect or the level left
Summary of the method: (§1)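 Two-day baseline body weight and 24 h food and water intake, then weight-matched into groups. Daily oral dose of 1, 5 or 10 mg/kg suspension (2 mL/kg) before the nocturnal feeding phase. Body weight recorded daily; change versus vehicle-treated rats.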

Rattus norvegicus [5] = assay: Reduction of body weight in Zucker fa/fa rat at 5 mg/kg, po after 13 days; assay type: functional; parameters: scale not given: the % may be the effect or the level left
Summary of the method: as §1

Rattus norvegicus [6] = assay: Reduction of body weight in Zucker fa/fa rat at 1 mg/kg, po after 13 days; assay type: functional, Zuker fa/fa; parameters: scale not given: the % may be the effect or the level left
Summary of the method: as §1

Rattus norvegicus [7] = assay: Reduction of food intake in fasted-refed Wistar rat at 10 mg/kg, po after 1 hr; assay type: functional; parameters: scale not given: the % may be the effect or the level left
Summary of the method: (§2)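 Male Wistar rats, individually housed on mesh floors, 12-h/12-h light/dark cycle, fasted overnight (18 h). Single oral dose of vehicle or compound at 10 mg/kg (2 mL/kg), vehicle 30% cyclodextrin or PEG/MSA, 1 h before re-feeding. Cumulative food intake recorded at 30, 60, 90, 180 and 240 min, corrected for spillage. 10 rats per group; percent reduction versus vehicle.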

Rattus norvegicus [8] = assay: Reduction of food intake in fasted-refed Wistar rat at 10 mg/kg, po after 4 hrs; assay type: functional; parameters: scale not given: the % may be the effect or the level left
Summary of the method: as §2

Rattus norvegicus [9] = assay: Reduction of body weight in Zucker fa/fa rat at 10 mg/kg, po after 13 days; assay type: functional; parameters: scale not given: the % may be the effect or the level left
Summary of the method: as §1

Rattus norvegicus [10] = assay: Reduction of food intake in fasted-refed Wistar rat at 10 mg/kg, po after 3 hrs; assay type: functional; parameters: scale not given: the % may be the effect or the level left
Summary of the method: as §2

Rattus norvegicus [11] = assay: Reduction of food intake in fasted-refed Wistar rat at 10 mg/kg, po after 1.5 hrs; assay type: functional; parameters: scale not given: the % may be the effect or the level left
Summary of the method: as §2

Rattus norvegicus [12] = assay: Reduction of food intake in fasted-refed Wistar rat at 10 mg/kg, po after 0.5 hrs; assay type: functional; parameters: scale not given: the % may be the effect or the level left
Summary of the method: as §2

Rattus norvegicus [13] = assay: Effect on cumulative food intake in fasted-refed Wistar rat assessed as appetite suppression at 10 mg/kg, po; assay type: functional, organism-based; parameters: dose 10 mg/kg
Summary of the method: as §2

[14] = Drug level in Wistar rat brain at 10 mg/kg, po after 2 hrs; assay type: ADME, organism-based; parameters: dose 10 mg/kg, route oral; details: read-out: Drug uptake
Summary of the method: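 Brain levels measured 2 h after a 10 mg/kg oral dose to Wistar rats, within pharmacokinetic screening; oral vehicle was PEG/MSA suspension.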

Rattus norvegicus [15] = assay: Reduction of food intake in fasted-refed Wistar rat at 10 mg/kg, po after 0.5 to 4 hrs; assay type: functional; parameters: scale not given: the % may be the effect or the level left
Summary of the method: as §2

Chain of Cannabinoid receptor 2 (P34972 whole entry): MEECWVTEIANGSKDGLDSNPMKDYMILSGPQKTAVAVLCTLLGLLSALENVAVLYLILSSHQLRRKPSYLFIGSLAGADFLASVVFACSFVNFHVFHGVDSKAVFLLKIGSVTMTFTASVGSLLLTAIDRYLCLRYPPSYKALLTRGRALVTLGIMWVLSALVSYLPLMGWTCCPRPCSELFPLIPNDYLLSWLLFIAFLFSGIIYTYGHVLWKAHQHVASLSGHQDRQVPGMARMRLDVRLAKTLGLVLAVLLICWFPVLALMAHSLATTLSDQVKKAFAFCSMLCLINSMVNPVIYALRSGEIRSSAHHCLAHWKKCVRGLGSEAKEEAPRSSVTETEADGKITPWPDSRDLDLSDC
T1 sequence (P21554 whole entry): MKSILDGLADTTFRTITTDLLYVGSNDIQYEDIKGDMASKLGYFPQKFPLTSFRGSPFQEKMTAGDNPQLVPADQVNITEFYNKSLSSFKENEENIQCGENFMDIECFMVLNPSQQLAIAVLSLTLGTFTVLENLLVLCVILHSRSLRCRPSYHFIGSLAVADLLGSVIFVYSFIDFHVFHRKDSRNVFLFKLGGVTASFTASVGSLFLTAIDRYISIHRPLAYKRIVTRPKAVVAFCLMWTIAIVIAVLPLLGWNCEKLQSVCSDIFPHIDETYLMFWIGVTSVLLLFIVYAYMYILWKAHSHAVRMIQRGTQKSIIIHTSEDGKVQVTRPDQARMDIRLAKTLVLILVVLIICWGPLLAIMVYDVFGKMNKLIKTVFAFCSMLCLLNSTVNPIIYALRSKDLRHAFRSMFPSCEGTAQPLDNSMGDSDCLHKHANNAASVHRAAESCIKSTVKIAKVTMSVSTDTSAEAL

Structure (SMILES): Cc1ccc(-c2nc(C(=O)NC3CCCCC3)cn2-c2ccc(Cl)cc2)c(C)c1
Ki (Cannabinoid receptor 1 [1]): 0.0072 µM

Structure (SMILES): CCc1c(C(=O)N[C@H]2CCCC[C@@H]2O)nc(-c2ccccc2Cl)n1-c1ccc(Br)cc1
Cmax [3]: 2.1 µM
Activity (Rattus norvegicus [4]): 5.6%
Activity (Rattus norvegicus [5]): -6.1%
Ki (Cannabinoid receptor 1 [1]): 0.0037 µM
Activity (Rattus norvegicus [6]): -1.9%
Activity (Rattus norvegicus [7]): 64%
Activity (Rattus norvegicus [8]): 35%
Activity (Rattus norvegicus [9]): -10.6%
Kb (Cannabinoid receptor 1 [2]): 0.013 µM
Ki (Cannabinoid receptor 2): 2.7 µM
Activity (Rattus norvegicus [10]): 52%
Activity (Rattus norvegicus [11]): 62%
Activity (Rattus norvegicus [12]): 63%

Structure (SMILES): O=C(NC1CCCCC1)c1cn(-c2ccc(Cl)cc2)c(-c2ccc(Cl)cc2Cl)n1
Cmax [3]: 0.05 µM
Ki (Cannabinoid receptor 1 [1]): 0.0039 µM
Activity (Rattus norvegicus [13]): inactive
Kb (Cannabinoid receptor 1 [2]): 0.018 µM
Ki (Cannabinoid receptor 2): 0.24 µM

Structure (SMILES): O=C(N[C@H]1CCC[C@@H]1O)c1cn(-c2ccc(Cl)cc2)c(-c2ccccc2Cl)n1
Cmax [3]: 2.11 µM
Ki (Cannabinoid receptor 1 [1]): 0.029 µM
concentration at 2 h [14]: 0.33 µM
Activity (Rattus norvegicus [15]): 26%
Kb (Cannabinoid receptor 1 [2]): 0.0097 µM
Ki (Cannabinoid receptor 2): 6.3 µM

Structure (SMILES): CCc1ccccc1-c1nc(C(=O)NC2CCCCC2)cn1-c1ccc(Cl)cc1
Ki (Cannabinoid receptor 1 [1]): 0.039 µM

Structure (SMILES): COc1ccc(-n2cc(C(=O)NC3CCCCC3)nc2-c2ccc(Cl)cc2Cl)cc1
Ki (Cannabinoid receptor 1 [1]): 0.0049 µM

Structure (SMILES): O=C(N[C@H]1c2ccccc2C[C@@H]1O)c1cn(-c2ccc(Cl)cc2)c(-c2ccccc2Cl)n1 (racemic)
Ki (Cannabinoid receptor 1 [1]): 0.022 µM

Structure (SMILES): O=C(N[C@@H]1c2ccccc2C[C@@H]1O)c1cn(-c2ccc(Cl)cc2)c(-c2ccccc2Cl)n1
Ki (Cannabinoid receptor 1 [1]): 0.018 µM
Kb (Cannabinoid receptor 1 [2]): 0.0092 µM
Ki (Cannabinoid receptor 2): 5.1 µM

Structure (SMILES): Cc1ccc(-n2cc(C(=O)NC3CCCCC3)nc2-c2ccccc2Cl)cc1
Ki (Cannabinoid receptor 1 [1]): 0.0046 µM

Structure (SMILES): Cc1ccccc1-c1nc(C(=O)NC2CCCCC2)cn1-c1ccc(Cl)cc1
Ki (Cannabinoid receptor 1 [1]): 0.021 µM
Kb (Cannabinoid receptor 1 [2]): 0.0073 µM
Ki (Cannabinoid receptor 2): > 1 µM

Structure (SMILES): COc1ccc(-n2cc(C(=O)NC3CCCCC3)nc2-c2ccccc2Cl)cc1
Ki (Cannabinoid receptor 1 [1]): 0.009 µM

Structure (SMILES): Cc1c(C(=O)NN2CCCCC2)nn(-c2ccc(Cl)cc2Cl)c1-c1ccc(Cl)cc1 [RIMONABANT]
Activity (Rattus norvegicus [4]): 6.5%

Structure (SMILES): O=C(NC1CCCCC1)c1cn(-c2cccnc2)c(-c2ccccc2Cl)n1
Ki (Cannabinoid receptor 1 [1]): 1.1 µM

Structure (SMILES): O=C(N[C@H]1c2ccccc2C[C@H]1O)c1cn(-c2ccc(Cl)cc2)c(-c2ccccc2Cl)n1
Ki (Cannabinoid receptor 1 [1]): 0.0063 µM
Kb (Cannabinoid receptor 1 [2]): 0.0022 µM
Ki (Cannabinoid receptor 2): 1.2 µM

Structure (SMILES): CC1CCC(n2cc(C(=O)NC3CCCCC3)nc2-c2ccccc2Cl)CC1 (stereo not given)
Ki (Cannabinoid receptor 1 [1]): 0.017 µM

Structure (SMILES): O=C(NC1CCCCC1)c1cn(-c2ccc(Cl)cc2)c(-c2ccc(F)cc2F)n1
Ki (Cannabinoid receptor 1 [1]): 0.036 µM

Structure (SMILES): O=C(N[C@H]1CCCC[C@@H]1O)c1cn(-c2ccc(Cl)cc2)c(-c2ccccc2Cl)n1
Cmax [3]: 1.64 µM
Ki (Cannabinoid receptor 1 [1]): 0.029 µM
concentration at 2 h [14]: 0.11 µM
Activity (Rattus norvegicus [15]): 34%
Kb (Cannabinoid receptor 1 [2]): 0.0071 µM
Ki (Cannabinoid receptor 2): 5.3 µM

Structure (SMILES): O=C(NC1CCCCC1)c1cn(-c2ccc(F)cc2)c(-c2ccc(Cl)cc2Cl)n1
Ki (Cannabinoid receptor 1 [1]): 0.0082 µM

Structure (SMILES): CCCCc1c(C(=O)N[C@H]2CCCC[C@@H]2O)nc(-c2ccccc2Cl)n1-c1ccc(Cl)cc1
Ki (Cannabinoid receptor 1 [1]): 0.01 µM

Structure (SMILES): O=C(NC1CCCCC1)c1cn(-c2ccc(Cl)cc2)c(-c2ccccc2)n1
Ki (Cannabinoid receptor 1 [1]): 0.13 µM

Structure (SMILES): O=C(NC1CCCCC1O)c1cn(-c2ccc(Cl)cc2)c(-c2ccc(Cl)cc2Cl)n1 (racemic)
Ki (Cannabinoid receptor 1 [1]): 0.022 µM
Activity (Rattus norvegicus [15]): 21%
Kb (Cannabinoid receptor 1 [2]): 0.0044 µM
Ki (Cannabinoid receptor 2): 1.1 µM

Other lines, results leading:

Ki (Cannabinoid receptor 1 [1]): 0.0022 µM
Kb (Cannabinoid receptor 1 [2]): 0.011 µM
Ki (Cannabinoid receptor 2): 2.3 µM
Structure (SMILES): O=C(NC1CCCCC1)c1cn(-c2ccc(Cl)cc2)c(-c2ccccc2Cl)n1

Ki (Cannabinoid receptor 1 [1]): 0.018 µM
Structure (SMILES): CC(C)c1c(C(=O)N[C@H]2CCCC[C@@H]2O)nc(-c2ccccc2Cl)n1-c1ccc(Cl)cc1

Ki (Cannabinoid receptor 1 [1]): 0.62 µM
Structure (SMILES): CN[C@H]1CCCC[C@@H]1NC(=O)c1cn(-c2ccc(Cl)cc2)c(-c2ccc(Cl)cc2Cl)n1

Ki (Cannabinoid receptor 1 [1]): 0.097 µM
Kb (Cannabinoid receptor 1 [2]): 0.022 µM
Structure (SMILES): O=C(N[C@@H]1CCCC[C@H]1O)c1cn(-c2ccc(Cl)cc2)c(-c2ccccc2Cl)n1

Ki (Cannabinoid receptor 1 [1]): 0.041 µM
Structure (SMILES): O=C(N[C@H]1Cc2ccccc2[C@@H]1O)c1cn(-c2ccc(Cl)cc2)c(-c2ccccc2Cl)n1 (racemic)

Ki (Cannabinoid receptor 1 [1]): 0.025 µM
Structure (SMILES): O=C(NC1CCCCC1)c1cn(-c2ccc(Cl)cc2)c(-c2cc(Cl)ccc2Cl)n1

Ki (Cannabinoid receptor 1 [1]): 0.0019 µM
Structure (SMILES): Cc1ccc(-n2cc(C(=O)NC3CCCCC3)nc2-c2ccc(Cl)cc2Cl)cc1

Ki (Cannabinoid receptor 1 [1]): 0.02 µM
Structure (SMILES): O=C(NC1CCCCC1)c1cn(-c2ccc(F)cc2)c(-c2ccccc2Cl)n1

Ki (Cannabinoid receptor 1 [1]): 0.034 µM
Structure (SMILES): CN(C(=O)c1cn(-c2ccc(Cl)cc2)c(-c2ccccc2Cl)n1)C1CCCCC1

Ki (Cannabinoid receptor 1 [1]): 0.0069 µM
Structure (SMILES): Cc1c(C(=O)N[C@H]2CCCC[C@@H]2O)nc(-c2ccccc2Cl)n1-c1ccc(Cl)cc1

Ki (Cannabinoid receptor 1 [1]): 0.0057 µM
Kb (Cannabinoid receptor 1 [2]): 0.0014 µM
Ki (Cannabinoid receptor 2): 2.7 µM
Structure (SMILES): CCCc1c(C(=O)N[C@H]2CCCC[C@@H]2O)nc(-c2ccccc2Cl)n1-c1ccc(Cl)cc1

Ki (Cannabinoid receptor 1 [1]): 0.095 µM
Structure (SMILES): COc1ccccc1-c1nc(C(=O)NC2CCCCC2)cn1-c1ccc(Cl)cc1

Ki (Cannabinoid receptor 1 [1]): 0.075 µM
Structure (SMILES): O=C(N[C@@H]1CCC[C@H]1O)c1cn(-c2ccc(Cl)cc2)c(-c2ccccc2Cl)n1

Ki (Cannabinoid receptor 2): 2.3 µM
Structure (SMILES): CCc1c(C(=O)N[C@H]2CCCC[C@@H]2O)nc(-c2ccccc2Cl)n1-c1ccc(Cl)cc1

Ki (Cannabinoid receptor 1 [1]): 0.94 µM
Structure (SMILES): N[C@@H]1CCCC[C@H]1NC(=O)c1cn(-c2ccc(Cl)cc2)c(-c2ccc(Cl)cc2Cl)n1

Ki (Cannabinoid receptor 1 [1]): 0.92 µM
Structure (SMILES): CN[C@@H]1CCCC[C@H]1NC(=O)c1cn(-c2ccc(Cl)cc2)c(-c2ccc(Cl)cc2Cl)n1

Ki (Cannabinoid receptor 1 [1]): 0.017 µM
Structure (SMILES): O=C(N[C@H]1Cc2ccccc2[C@H]1O)c1cn(-c2ccc(Cl)cc2)c(-c2ccccc2Cl)n1 (racemic)

Ki (Cannabinoid receptor 1 [1]): 0.019 µM
Structure (SMILES): O=C(N[C@H]1CCCC[C@@H]1O)c1nc(-c2ccccc2Cl)n(-c2ccc(Cl)cc2)c1Br

Ki (Cannabinoid receptor 1 [1]): 0.27 µM
Structure (SMILES): N[C@H]1CCCC[C@@H]1NC(=O)c1cn(-c2ccc(Cl)cc2)c(-c2ccc(Cl)cc2Cl)n1
